Structures are written as SMILES. Activity calls are given as the source filed them. No cut-off for these calls is given here.

Data on one compound can be found in ChEMBL document CHEMBL4602720, “Degradation versus Inhibition: Development of Proteolysis-Targeting Chimeras for Overcoming Statin-Induced Compensatory Upregulation of 3-Hydroxy-3-methylglutaryl Coenzyme A Reductase” (J Med Chem, 2020).

Experiment [1] has as its target T1, 3-hydroxy-3-methylglutaryl-coenzyme A reductase (Homo sapiens) (UniProt P04035).
T1 sequence (whole entry): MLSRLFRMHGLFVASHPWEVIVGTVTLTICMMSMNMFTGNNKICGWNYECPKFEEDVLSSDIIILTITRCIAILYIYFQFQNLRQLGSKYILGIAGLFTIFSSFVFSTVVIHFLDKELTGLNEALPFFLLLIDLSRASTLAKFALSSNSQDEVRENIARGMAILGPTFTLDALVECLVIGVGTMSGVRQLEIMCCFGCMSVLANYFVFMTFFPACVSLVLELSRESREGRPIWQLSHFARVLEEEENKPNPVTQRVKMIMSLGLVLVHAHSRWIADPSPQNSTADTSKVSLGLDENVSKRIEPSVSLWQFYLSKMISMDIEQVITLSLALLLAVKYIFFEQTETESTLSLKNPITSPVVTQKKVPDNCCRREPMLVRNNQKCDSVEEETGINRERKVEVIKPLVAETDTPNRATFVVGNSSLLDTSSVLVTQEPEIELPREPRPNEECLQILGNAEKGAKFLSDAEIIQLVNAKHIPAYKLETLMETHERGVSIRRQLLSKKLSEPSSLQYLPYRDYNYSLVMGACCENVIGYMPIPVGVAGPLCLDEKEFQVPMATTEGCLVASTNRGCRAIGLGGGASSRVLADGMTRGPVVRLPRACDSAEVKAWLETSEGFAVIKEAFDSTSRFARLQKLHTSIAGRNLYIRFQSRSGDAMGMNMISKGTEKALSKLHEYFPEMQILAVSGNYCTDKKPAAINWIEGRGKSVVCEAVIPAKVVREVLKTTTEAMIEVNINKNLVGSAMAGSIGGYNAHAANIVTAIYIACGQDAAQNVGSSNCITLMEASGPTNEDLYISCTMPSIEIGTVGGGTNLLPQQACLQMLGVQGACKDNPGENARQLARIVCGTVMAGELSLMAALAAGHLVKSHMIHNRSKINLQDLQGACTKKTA
The experiment in a line: Inhibition of GFP-labelled HMGCR (unknown origin) expressed in lentivirus Chinese hamster SRD15 cells assessed as reduction in cholesterol biosynthesis at 1 uM after 16 hrs by Hoechst staining based laser-scanning microscopic method. Type of experiment: cell-based.

The target of experiment [2] is T2, Protein cereblon/3-hydroxy-3-methylglutaryl-coenzyme A reductase (Cricetulus griseus) (UniProt P00347+G3H338). In words: Protac activity at CRBN/HMGCR in Insig-1/Insig-2 deficient Chinese hamster SRD15 cells assessed as HMGCR level at 1 uM after 16 hrs by immunoblotting analysis relative to control. In short, it runs like this:
(§1)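 Dose-response in SRD15 cells in Medium A with 5% FBS, 16 h treatment, DMSO final 0.1% or lower. RIPA lysates immunoblotted for HMGCR. HMGCR densitometry normalized to actin, with the DMSO group set to 1. Three repeats. DC50 is taken from a dose-response fit of the semi-quantitative blots, mean of 3 independent experiments.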
In general terms: A western blot detects proteins with antibodies after separation by electrophoresis.
Target sequence in this assay (G3H338 1-445 partner): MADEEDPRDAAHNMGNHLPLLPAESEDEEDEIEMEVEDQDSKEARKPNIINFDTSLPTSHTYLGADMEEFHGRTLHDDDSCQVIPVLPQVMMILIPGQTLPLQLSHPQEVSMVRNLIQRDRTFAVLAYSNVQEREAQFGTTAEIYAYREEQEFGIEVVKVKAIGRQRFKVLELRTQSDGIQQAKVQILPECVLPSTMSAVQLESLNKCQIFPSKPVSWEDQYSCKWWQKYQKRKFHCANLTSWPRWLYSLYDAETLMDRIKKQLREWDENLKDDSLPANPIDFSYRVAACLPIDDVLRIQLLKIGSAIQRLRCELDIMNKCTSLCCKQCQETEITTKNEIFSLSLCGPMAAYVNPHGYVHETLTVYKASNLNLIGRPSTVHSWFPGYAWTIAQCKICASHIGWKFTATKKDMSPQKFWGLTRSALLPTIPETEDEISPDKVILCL
Target sequence in this assay (P00347 whole entry): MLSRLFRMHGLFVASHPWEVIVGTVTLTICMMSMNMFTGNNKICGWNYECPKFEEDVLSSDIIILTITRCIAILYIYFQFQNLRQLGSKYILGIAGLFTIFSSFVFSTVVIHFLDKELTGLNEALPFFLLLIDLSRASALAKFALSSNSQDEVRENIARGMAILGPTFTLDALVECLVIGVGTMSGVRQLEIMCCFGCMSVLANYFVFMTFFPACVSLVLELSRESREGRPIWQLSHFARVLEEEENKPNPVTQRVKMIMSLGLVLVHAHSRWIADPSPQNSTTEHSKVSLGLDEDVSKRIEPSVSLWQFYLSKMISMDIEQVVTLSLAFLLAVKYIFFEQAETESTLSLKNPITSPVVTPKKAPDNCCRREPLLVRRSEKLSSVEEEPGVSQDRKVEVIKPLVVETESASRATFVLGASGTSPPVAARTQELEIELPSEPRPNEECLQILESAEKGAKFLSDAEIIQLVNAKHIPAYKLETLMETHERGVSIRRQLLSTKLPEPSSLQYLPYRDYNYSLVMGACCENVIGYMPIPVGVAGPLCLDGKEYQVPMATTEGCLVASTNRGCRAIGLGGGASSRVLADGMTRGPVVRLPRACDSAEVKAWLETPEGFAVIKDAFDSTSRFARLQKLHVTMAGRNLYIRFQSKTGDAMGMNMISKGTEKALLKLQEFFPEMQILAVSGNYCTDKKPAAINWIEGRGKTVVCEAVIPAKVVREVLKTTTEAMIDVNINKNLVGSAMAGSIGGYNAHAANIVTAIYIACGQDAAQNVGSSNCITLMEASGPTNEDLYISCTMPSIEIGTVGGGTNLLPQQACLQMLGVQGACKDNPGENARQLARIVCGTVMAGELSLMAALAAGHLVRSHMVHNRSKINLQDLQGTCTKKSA

The target of experiment [3] is T2, Protein cereblon/3-hydroxy-3-methylglutaryl-coenzyme A reductase (Cricetulus griseus). The experiment in a line: Protac activity at CRBN/HMGCR in 5'-CCAGAAACUGAAGAUGAAA-3' siRNA transfected in Insig-1/Insig-2 deficient Chinese hamster SRD15 cells assessed as induction of HMGCR degradation at 1 uM after 16 hrs by immunoblotting analysis. In short, it runs like this: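 SRD15 cells (Insig-1/Insig-2-deficient CHO-7) in Medium A with 5% FBS at 37 °C, 5% CO2; transfected with negative-control or Crbn-targeting siRNA duplexes for 48 h, then given 1 μM degrader for 16 h. HMGCR by SDS-PAGE immunoblot of RIPA lysates. Knockdown efficiency checked by qRT-PCR against hamster GAPDH, comparative CT method. n = 3 independent experiments.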

For experiment [4] the target is unchanged. The experiment in a line: Protac activity at CRBN/HMGCR in Insig-1/Insig-2 deficient Chinese hamster SRD15 cells assessed as HMGCR level at 1 uM after 16 hrs in presence of 10 uM pomalidomide by immunoblotting analysis (reference value: 1).
Target sequence in this assay (G3H338 1-445 partner): as the sequence (G3H338 1-445 partner) above
Target sequence in this assay (P00347 whole entry): as the sequence (P00347 whole entry) above
Experiment [5] shares this target. The experiment in a line: Protac activity at CRBN/HMGCR in Insig-1/Insig-2 deficient Chinese hamster SRD15 cells assessed as HMGCR level at 0.01 uM after 16 hrs by immunoblotting analysis (reference value: 1). The procedure, abridged:
as §1
Target sequence in this assay (G3H338 1-445 partner): as the sequence (G3H338 1-445 partner) above
Target sequence in this assay (P00347 whole entry): as the sequence (P00347 whole entry) above

Experiment [6] shares this target. The experiment in a line: Protac activity at CRBN/HMGCR in Insig-1/Insig-2 deficient Chinese hamster SRD15 cells assessed as HMGCR level at 1 uM after 16 hrs in presence of 0.3 uM atorvastatin by immunoblotting analysis (reference value: 1).
Target sequence in this assay (G3H338 1-445 partner): as the sequence (G3H338 1-445 partner) above
Target sequence in this assay (P00347 whole entry): as the sequence (P00347 whole entry) above
The target of experiment [7] is T3, Thioredoxin domain-containing protein 11 (Homo sapiens) (UniProt Q6PKC3).
T3 sequence (whole entry): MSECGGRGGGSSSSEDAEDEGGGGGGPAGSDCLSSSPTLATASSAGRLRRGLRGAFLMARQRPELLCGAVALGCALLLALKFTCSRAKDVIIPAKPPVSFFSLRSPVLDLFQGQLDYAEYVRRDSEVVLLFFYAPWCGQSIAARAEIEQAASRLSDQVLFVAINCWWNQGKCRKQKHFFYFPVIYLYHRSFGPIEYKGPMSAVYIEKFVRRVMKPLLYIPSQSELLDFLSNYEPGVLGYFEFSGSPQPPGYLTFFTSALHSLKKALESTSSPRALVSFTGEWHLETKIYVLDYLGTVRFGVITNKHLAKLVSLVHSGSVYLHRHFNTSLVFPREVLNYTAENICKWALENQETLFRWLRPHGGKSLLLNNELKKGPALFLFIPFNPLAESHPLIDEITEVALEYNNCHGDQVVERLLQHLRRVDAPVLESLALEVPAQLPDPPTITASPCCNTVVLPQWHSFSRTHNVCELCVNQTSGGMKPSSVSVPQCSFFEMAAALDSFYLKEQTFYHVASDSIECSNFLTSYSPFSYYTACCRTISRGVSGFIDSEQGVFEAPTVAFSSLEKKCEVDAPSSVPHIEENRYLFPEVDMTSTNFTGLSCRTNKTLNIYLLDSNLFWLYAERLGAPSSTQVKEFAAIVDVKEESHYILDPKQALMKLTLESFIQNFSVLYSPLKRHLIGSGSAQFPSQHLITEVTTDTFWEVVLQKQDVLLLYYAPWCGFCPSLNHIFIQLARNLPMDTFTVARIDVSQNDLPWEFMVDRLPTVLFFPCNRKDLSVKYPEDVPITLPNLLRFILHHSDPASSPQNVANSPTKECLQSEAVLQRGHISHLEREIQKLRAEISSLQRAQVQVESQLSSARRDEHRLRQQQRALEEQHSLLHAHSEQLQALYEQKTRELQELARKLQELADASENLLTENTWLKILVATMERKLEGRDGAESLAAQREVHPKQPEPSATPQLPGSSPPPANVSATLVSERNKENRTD
The experiment in a line: Activation of TXNDC11 (unknown origin).

Experiment [8] concerns the target T2, Protein cereblon/3-hydroxy-3-methylglutaryl-coenzyme A reductase (Cricetulus griseus). In words: Protac activity at CRBN/HMGCR in Insig-1/Insig-2 deficient Chinese hamster SRD15 cells assessed as increase in ubiquitination level of HMGCR at 1 uM incubated for 4 hrs in presence of MG132 by Western blot analysis. In short, it runs like this: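 SRD15 cells given DMSO or 1 μM degrader together with 10 μM MG132 for 4 h. Lysates probed by immunoblot with P4D1 anti-ubiquitin antibody for high-molecular-weight HMGCR smears.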

Turning to `CC(C)c1c(C(=O)Nc2ccccc2)c(-c2cccc(OCCCc3cn(CCOCCOCCOCCOCCNc4cccc5c4C(=O)N(C4CCC(=O)NC4=O)C5=O)nn3)c2)c(-c2ccc(F)cc2)n1CC[C@@H](O)C[C@@H](O)CC(=O)O` (stereo partly drawn), in experiment [1], the inhibition result was “Active”. For the same compound, the Activity in experiment [2] was 50%. The result in experiment [3] was inactive. The fold change (FC) in experiment [4] turned out to be 1; in experiment [5] it was 0.8; in experiment [6] it was 1; in experiment [7] it was 7. Besides, the result in experiment [8] was Active.
